According to ChEMBL document CHEMBL3352795, “Discovery of novel 1,5-benzodiazepine-2,4-dione derivatives as potential anticancer agents” (Bioorg Med Chem Lett, 2014):
Converted amounts (≈) assume the structure as drawn.

Experiments:
Format in all cases: functional, cell-based
A549 = experiment: Anticancer activity against human A549 cells assessed as growth inhibition after 48 hrs by MTT assay; conditions: A549, 48 h
Summary of the method: (§1)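 Standard MTT assay on cells incubated with compound for 48 h, with 5-fluorouracil as the positive control. Results are reported as IC50.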

MCF7 = experiment: Anticancer activity against human MCF7 cells assessed as growth inhibition after 48 hrs by MTT assay; conditions: MCF7, 48 h; summary of the method: as §1
[1] = Anticancer activity against human HCT116 cells assessed as growth inhibition after 48 hrs by MTT assay; conditions: HCT-116, 48 h; summary of the method: as §1
HeLa = experiment: Anticancer activity against human HeLa cells assessed as growth inhibition after 48 hrs by MTT assay; summary of the method: as §1
[2] = Anticancer activity against mouse LL/2 cells assessed as growth inhibition after 48 hrs by MTT assay; conditions: Lewis lung carcinoma; summary of the method: as §1

| SMILES | IC50 (A549) | IC50 (MCF7) | IC50 [1] | IC50 (HeLa) | IC50 [2] |
| --- | --- | --- | --- | --- | --- |
| Cc1ccc(CNC(=O)c2cccc3c2NC(=O)C(C(C)(C)C(=O)NCc2ccccc2)C(=O)N3)cc1 (centres undefined) | > 100 µg/mL |  |  |  |  |
| CC(C)(C(=O)NCc1ccccc1)C1C(=O)Nc2cccc(C(=O)NCc3c(F)ccc(F)c3F)c2NC1=O (centres undefined) | 97.7 µg/mL (≈ 181 µM) |  |  |  |  |
| CC(C)(C(=O)NCc1ccccc1)C1C(=O)Nc2cccc(C(=O)NC3CC3)c2NC1=O (centres undefined) | > 100 µg/mL |  |  |  |  |
| CC(C)(C(=O)NCc1ccccc1)C1C(=O)Nc2cccc(C(=O)NCc3cc(F)ccc3F)c2NC1=O (centres undefined) | 43.1 µg/mL (≈ 82.8 µM) | 74.8 µg/mL (≈ 144 µM) | 80.1 µg/mL (≈ 154 µM) | 25.1 µg/mL (≈ 48.2 µM) | 40.2 µg/mL (≈ 77.2 µM) |
| CC(C)(C(=O)NCc1ccccc1)C1C(=O)Nc2cccc(C(=O)Nc3cccc(F)c3F)c2NC1=O (centres undefined) | 80.4 µg/mL (≈ 159 µM) | 21 µg/mL (≈ 41.5 µM) | 25 µg/mL (≈ 49.4 µM) | 37.8 µg/mL (≈ 74.6 µM) | 32.9 µg/mL (≈ 65 µM) |
| CC(C)(C(=O)NCc1ccccc1)C1C(=O)Nc2cccc(C(=O)NCc3cccc(C(F)(F)F)c3)c2NC1=O (centres undefined) | 80.5 µg/mL (≈ 146 µM) | 36.1 µg/mL (≈ 65.3 µM) | 46.1 µg/mL (≈ 83.4 µM) | 8.1 µg/mL (≈ 14.7 µM) | 30.5 µg/mL (≈ 55.2 µM) |
| CC(C)(C(=O)NCc1ccccc1)C1C(=O)Nc2cccc(C(=O)Nc3ccccc3)c2NC1=O (centres undefined) | 85.3 µg/mL (≈ 181 µM) | 21.3 µg/mL (≈ 45.3 µM) | 26.6 µg/mL (≈ 56.5 µM) | 41.9 µg/mL (≈ 89 µM) | 29.3 µg/mL (≈ 62.3 µM) |
| CC(C)(C(=O)NCc1ccccc1)C1C(=O)Nc2cccc(C(=O)Nc3ccc(F)c(F)c3F)c2NC1=O (centres undefined) | > 100 µg/mL |  |  |  |  |
| CC(C)(C(=O)NCc1ccccc1)C1C(=O)Nc2cccc(C(=O)NCc3ccccn3)c2NC1=O (centres undefined) | > 100 µg/mL |  |  |  |  |
| CC(C)(C(=O)NCc1ccccc1)C1C(=O)Nc2cccc(C(=O)Nc3cccc(Cl)c3)c2NC1=O (centres undefined) | 56.2 µg/mL (≈ 111 µM) | 11.2 µg/mL (≈ 22.2 µM) | 17.3 µg/mL (≈ 34.3 µM) | 24 µg/mL (≈ 47.5 µM) | 17.1 µg/mL (≈ 33.9 µM) |
| CC(C)NC(=O)c1cccc2c1NC(=O)C(C(C)(C)C(=O)NCc1ccccc1)C(=O)N2 (centres undefined) | > 100 µg/mL |  |  |  |  |
| O=c1[nH]cc(F)c(=O)[nH]1 [FLUOROURACIL] |  | 12.1 µg/mL (≈ 93 µM) | 4.8 µg/mL (≈ 36.9 µM) | 5.7 µg/mL (≈ 43.8 µM) | 2.9 µg/mL (≈ 22.3 µM) |
| CC(C)(C(=O)NCc1ccccc1)C1C(=O)Nc2cccc(C(=O)Nc3ccc(C(F)(F)F)cc3)c2NC1=O (centres undefined) | > 100 µg/mL |  |  |  |  |
| CC(C)(C(=O)NCc1ccccc1)C1C(=O)Nc2cccc(C(=O)NCc3ccc(F)c(Cl)c3)c2NC1=O (centres undefined) | 68.1 µg/mL (≈ 127 µM) | 68.2 µg/mL (≈ 127 µM) | 49.9 µg/mL (≈ 92.9 µM) | 21.1 µg/mL (≈ 39.3 µM) | 66.8 µg/mL (≈ 124 µM) |
| CC(C)(C(=O)NCc1ccccc1)C1C(=O)Nc2cccc(C(=O)NCc3ccccc3)c2NC1=O (centres undefined) | 45.3 µg/mL (≈ 93.5 µM) | 91.2 µg/mL (≈ 188 µM) | 85 µg/mL (≈ 175 µM) | 42 µg/mL (≈ 86.7 µM) | 48.5 µg/mL (≈ 100 µM) |
| CC(C)(C(=O)NCc1ccccc1)C1C(=O)Nc2cccc(C(=O)Nc3cccc(C(F)(F)F)c3)c2NC1=O (centres undefined) | 27.8 µg/mL (≈ 51.6 µM) | 10 µg/mL (≈ 18.6 µM) | 20.5 µg/mL (≈ 38.1 µM) | 42 µg/mL (≈ 78 µM) | 17.6 µg/mL (≈ 32.7 µM) |
| CC(C)(C)NC(=O)c1cccc2c1NC(=O)C(C(C)(C)C(=O)NCc1ccccc1)C(=O)N2 (centres undefined) | > 100 µg/mL |  |  |  |  |
| Cc1ccc(CNC(=O)c2cccc3c2NC(=O)C(C(C)(C)C(=O)NCc2ccccc2)C(=O)N3)cc1Cl (centres undefined) | 59.4 µg/mL (≈ 111 µM) | 87 µg/mL (≈ 163 µM) | > 100 µg/mL | 16.7 µg/mL (≈ 31.3 µM) | 58.3 µg/mL (≈ 109 µM) |
| CC(C)(C(=O)NCc1ccccc1)C1C(=O)Nc2cccc(C(=O)Nc3ccc(F)cc3F)c2NC1=O (centres undefined) | > 100 µg/mL |  |  |  |  |
| CC(C)(C(=O)NCc1ccccc1)C1C(=O)Nc2cccc(C(=O)Nc3cc(Cl)ccc3F)c2NC1=O (centres undefined) | 63.3 µg/mL (≈ 121 µM) | 20.4 µg/mL (≈ 39 µM) | 21.3 µg/mL (≈ 40.7 µM) | 35.4 µg/mL (≈ 67.7 µM) | 19.3 µg/mL (≈ 36.9 µM) |
| CC(C)(C(=O)NCc1ccccc1)C1C(=O)Nc2cccc(C(=O)Nc3ccccc3F)c2NC1=O (centres undefined) | 96.1 µg/mL (≈ 197 µM) |  |  |  |  |
